# Published values pooled from the literature.
# Each line is one published result; the experiments were not run side by side.
# MCU: Calcium uniporter protein, mitochondrial (MCU, Homo sapiens, UniProt Q8NE86)
# MTOR: Serine/threonine-protein kinase mTOR (MTOR, Homo sapiens, UniProt P42345)
SMILES,target,assay,setting,IC50 [nM]
N.N.N.N.N.N.N.N.O=C(O)c1ccccc1.O=C(O)c1ccccc1.[N-3].[Ru+4].[Ru+4],MCU,"transporter uptake, inhibitor",,13.9
CC(C)C[C@H](NC(=O)[C@H](Cc1ccccc1)NC(=O)[C@H](Cc1ccc(O)cc1)NC(=O)CNC(=O)[C@H](CCCCN)NC(=O)[C@H](CO)NC(=O)[C@H](CCC(N)=O)NC(=O)CNC(=O)[C@@H](NC(=O)[C@H](CO)NC(=O)[C@@H]1CCCN1C(=O)[C@H](CO)NC(=O)[C@H](CCC(N)=O)NC(=O)[C@H](Cc1ccc(O)cc1)NC(=O)[C@H](CCC(=O)O)NC(=O)[C@H](C)NC(=O)[C@H](CCCCN)NC(=O)[C@@H](N)Cc1ccccc1)C(C)C)C(=O)N[C@@H](Cc1ccccc1)C(=O)N[C@@H](CCCNC(=N)N)C(=O)N1CCC[C@H]1C(=O)N[C@@H](CCCNC(=N)N)C(=O)N[C@@H](CC(N)=O)C(N)=O,"Neuromedin-U receptor 2 (Mus musculus, UniProt Q8BZ39)","ligand displacement, radioligand",cell membranes,0.03
COc1ccc(C(=O)O)cc1S(=O)(=O)Nc1ccc(C(F)(F)F)cc1N1CCCCC1,"Endoplasmic reticulum aminopeptidase 2 (ERAP2, Homo sapiens, UniProt Q6P179, K392N)","enzyme activity, inhibitor",,44000
CN[C@@H]1C[C@H]2O[C@@](C)([C@@H]1OC)n1c3ccccc3c3c4c(c5c6ccccc6n2c5c31)C(=O)NC4,"Serine/threonine-protein kinase LMTK3 (LMTK3, Homo sapiens, UniProt Q96Q04)","enzyme activity, inhibitor, TR-FRET",,0.0045
N.N.N.N.N.N.N.N.O=C(O)c1cccc1.O=C(O)c1cccc1.[Fe+2].[Fe+2].[N-3].[Ru+4].[Ru+4].c1cccc1.c1cccc1,MCU,"transporter uptake, inhibitor",,10.5
CC(=O)Oc1ccc(-c2coc3c4c(c(CC=C(C)C)c(OC(C)=O)c3c2=O)OC(C)(C)C=C4)cc1OC(C)=O,MTOR,"enzyme activity, inhibitor, ELISA",,6200
NCCN.NCCN.NCCN.[Co+3],MCU,"transporter uptake, inhibitor",,76
COc1cc(Nc2ncc(F)c(Nc3ccc4c(n3)NC(=O)C(C)(C)O4)n2)cc(OC)c1OC,"Adenosine receptor A3 (ADORA3, Homo sapiens, UniProt P0DMS8)","cell-free assay, inhibitor",,20
N#CC(C#N)=Cc1cc(C(=O)CCl)c[nH]1,"Epidermal growth factor receptor (EGFR, Homo sapiens, UniProt P00533)","enzyme activity, inhibitor, mobility shift",,13000
O=S(=O)([O-])[O-].[Cu+2],"Delta-aminolevulinic acid dehydratase (Homo sapiens, UniProt P13716, C162A/K59N)","enzyme activity, inhibitor, absorbance",pH 8,2200
C[C@H](N)Cn1ncc2ccc3c(c21)CCCO3,"D(2) dopamine receptor (DRD2, Homo sapiens, UniProt P14416)","ligand displacement, radioligand",,> 100000
Nc1ncc(-c2nc(N3CCOCC3)nc(N3CCOCC3)n2)c(C(F)F)n1,MTOR,"ligand displacement, TR-FRET",,49.9
